High-throughput results deposited in PubChem by The Scripps Research Institute Molecular Screening Center.
TDP2 absorb: TDP2 (human) inhibition, absorbance primary screen; inhibition, % at 12.8 µM; AID 720702; recombinant TDP2, T5PNP hydrolysis, p-nitrophenol absorbance 415 nm; hit rate 0.34% among 370,000; O95551;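 active = inhibition above the mean of all tested compounds plus 3 SD, set per campaign, cut at about 25% in these data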;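 note: 0% = DMSO with enzyme and 100% = buffer with substrate but no TDP2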
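System: recombinant human TDP2 / Amount: 120 nM TDP2 per well / Also added: 5 mM T5PNP chromogenic substrate / Doses: 12.8 µM single point, 1% DMSO / Incubation: 2 h at 37 °C / Detection: p-Nitrophenol epi absorbance / Evaluation: % inhibition relative to enzyme-containing and enzyme-free wells / Repeats: singlicate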
CTSL1 counter: blocks F. hepatica cathepsin L1 in PFM18AAP counter-screen | AID 1906 | inhibition, % at 5.96 µM | hit rate 0.49% among 300,000 | recombinant F. hepatica cathepsin L1, Z-Leu-Arg-MCA fluorescence;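 active = inhibition above the mean of all tested compounds plus 3 SD, set per screening campaign, cut at about 17% in these data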;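 note: 0% = plate median of test compound wells and 100% = 1 µM Z-Phe-Ala-diazomethylketone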
GSTO1 counter: counter-screen for RBBP9 inhibitors: inhibitors of human GSTO1; recombinant GSTO1, activity-based probe fluorescence polarization; inhibition, % at 5.96 µM; hit rate 1.1% among 300,000; AID 1974;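 active = inhibition above the campaign mean inhibition plus 3 SD, cut at about 35% in these data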;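 note: 0% = GSTO1-1 with DMSO and 100% = wells lacking GSTO1-1 enzyme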
PAD4 FP inh: blocks human protein arginine deiminase 4. Q9UM07. recombinant PAD4, RCA probe fluorescence polarization. inhibition, % at 6.36 µM. hit rate 0.41% among 330,000. AID 485272;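 active = percent inhibition above a cutoff equal to the mean of all tested compounds plus 3 SD, cut at about 15% in these data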;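 note: 0% = PAD4 with RCA probe and DMSO and 100% = probe without PAD4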
Target sequence (Q9UM07 whole entry, looked up): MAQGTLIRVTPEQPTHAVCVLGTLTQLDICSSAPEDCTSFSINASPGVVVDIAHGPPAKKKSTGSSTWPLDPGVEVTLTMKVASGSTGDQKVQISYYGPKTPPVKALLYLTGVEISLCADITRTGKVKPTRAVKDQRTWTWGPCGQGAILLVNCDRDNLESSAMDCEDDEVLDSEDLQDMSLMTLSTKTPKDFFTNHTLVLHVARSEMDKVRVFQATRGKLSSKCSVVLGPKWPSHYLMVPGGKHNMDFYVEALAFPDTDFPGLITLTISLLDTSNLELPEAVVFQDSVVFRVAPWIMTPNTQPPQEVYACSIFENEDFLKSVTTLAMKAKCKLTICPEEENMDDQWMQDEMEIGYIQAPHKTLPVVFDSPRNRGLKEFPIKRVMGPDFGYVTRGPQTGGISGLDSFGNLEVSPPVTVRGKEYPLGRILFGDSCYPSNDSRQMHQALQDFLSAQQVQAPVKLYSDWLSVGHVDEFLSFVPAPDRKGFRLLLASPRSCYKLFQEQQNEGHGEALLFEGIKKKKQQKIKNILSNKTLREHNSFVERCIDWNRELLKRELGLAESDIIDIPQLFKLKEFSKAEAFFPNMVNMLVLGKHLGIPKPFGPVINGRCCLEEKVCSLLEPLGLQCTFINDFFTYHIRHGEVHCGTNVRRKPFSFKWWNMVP
GSTO1 inh conf: confirmation of human GSTO1 inhibitors; hit rate 54% among 2,400; recombinant GSTO1, probe fluorescence polarization; AID 2176; shares compounds with GSTO1 counter; inhibition, % at 5.96 µM;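 active = inhibition above the primary screen's cutoff, its mean inhibition plus 3 SD, cut at about 35% in these data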;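 note: loss of polarization as inhibitors block binding of rhodamine sulfonate ester activity probe; 0% = GSTO1 with DMSO and 100% = wells lacking GSTO1 enzyme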
GSTO1 ABPP inh: inhibitors of recombinant human GSTO1; inhibition, % at 1 µM; AID 463110; hit rate 30% among 130; shares compounds with GSTO1 counter; gel ABPP SE-Rh probe fluorescence;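 active = inhibition of the enzyme GSTO1 above about 75%, limit read from the data; inactive = inhibition below that limit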
Active calls of the source: *; · = no result shown; ! = not active in a repeat. In the library only some 1.4% were active in any assay of this set; here they are far more common.

SMILES	TDP2 absorb	CTSL1 counter	GSTO1 counter	PAD4 FP inh	others
COC(=O)C1=C(c2ccc(F)cc2F)C[C@@H]2CC[C@H]1N2C(=O)N1CCC(O)(c2ccc(Cl)cc2)CC1	-4.3	·	·	0.9
Cc1cccc(N=Cc2c(O)n(-c3ccccc3C)c(=O)[nH]c2=O)c1	7.5	-2.0	3.0	-2.8
CCCCn1nnnc1C(CCSC)N1CCC2(CC1)C(=O)NCN2c1ccccc1 (centres undefined)	0.5	·	·	·
Cc1c(N=Nc2c(O)n(C)c(=O)n(C)c2=O)c(=O)n(-c2ccccc2)n1C	-9.0	2.2	39.1*	-0.1
O=c1[nH]c(O)c(N=Nc2ccc(S(=O)(=O)N3CCOCC3)cc2)c(=O)[nH]1	-2.3	2.0	37.9*	-4.8	GSTO1 inh conf=46.1*
Cc1ccc2c(c1Cl)NC(C(=O)O)C1CC(Sc3ccccc3[N+](=O)[O-])C(Cl)C21 (centres undefined)	·	7.0	36.4*	-0.5
O=C1NC(=O)C2(Cc3ccccc3N3CCCC32)C(=O)N1c1cccc(Cl)c1 (centres undefined)	-10.7	0.6	-0.6	-1.7
Cc1ccccc1N1C(=O)/C(=C/c2ccco2)C(=O)NC1=S	·	2.0	35.7*	-11.2
Cc1ccccc1-n1c(O)c(/C=N/c2nccs2)c(=O)[nH]c1=O	-1.8	17.1*!	11.2	-4.5
Cc1ccccc1O	-8.1	·	·	-3.7
O=c1[nH]c2c(c(=O)n1C1CCCCC1)CCC2	0.5	3.1	-4.7	0.2
O=C1NC(=O)N(c2ccc(F)cc2)C(=O)/C1=C/c1ccsc1	-16.6	34.9*	-11.7	-10.2
CN1CCc2nc(N)c(C#N)c(-c3ccccc3)c2C1	1.7	11.8	35.8*	3.9
CC(=O)N(C)CC#CCN1CCC(O)CC1	1.6	1.1	-5.2	-3.5
CC(=O)OC1(c2ccccc2)CCN(C)CC1(C)C (centres undefined)	-1.2	0.8	4.7	-1.2
CC(=O)c1ccc(OC(C)C)c(Cc2c(O)[nH]c(=S)[nH]c2=O)c1	-3.9	1.9	3.7	-4.0
CN1C(=O)N(C)C(=O)C2(Sc3ccccc3C2=O)C1=O	26.8*	-3.7	6.4	7.9
C=C1[C@@H](OC(C)=O)[C@]23C[C@@H]1[C@@H](OC(C)=O)CC2[C@]12C4C[C@H]3[C@H]1N(CC)C[C@]4(C)CC[C@@H]2O (some centres undefined)	-5.8	-1.2	1.9	2.6
O=C1NC(=O)N(Cc2ccccc2)C(=O)/C1=C\N1CCCc2ccccc21	7.4	-2.1	38.1*	-13.8
CNC(=O)Oc1ccc2c(c1)C(=O)c1ccccc1CO2	0.8	21.2*	-2.1	0.8
COc1ccc(OCC(=O)N2CCN(C/C=C/c3ccccc3)CC2)cc1	-3.9	16.7*	6.5	6.6
CCCC1(CC(C)C)C(=O)NC(=S)NC1=O	1.2	·	·	·
CN(C)C(=O)CSc1nnc([C@@H](N)Cc2ccccc2)o1	10.4	32.6*	-1.7	0.1
CC(=O)OC1(c2ccccc2)CC(C(C)(C)C)CN(C(C)(C)C)C1 (centres undefined)	0.5	34.9*	2.7	-0.2
O=C(COc1ccccc1)N1CCN(C/C=C/c2ccccc2)CC1	-9.3	-3.2	6.3	-2.0
SMILES	TDP2 absorb	CTSL1 counter	GSTO1 counter	PAD4 FP inh	others
CN(C)[C@@H]1C(=O)C(C(N)=O)=C(O)[C@@]2(O)C(=O)C3=C(O)c4c(O)cccc4[C@@](C)(O)[C@H]3C[C@@H]12	·	-1.7	65.8*	-0.2
O=C1NC(=O)N(CCC2=CCCCC2)C(=O)/C1=C/c1cccs1	-0.1	0.5	21.2	-23.7
O=[N+]([O-])c1cc2c(cc1CNCCc1ccc3c(c1)OCO3)OCO2	3.6	-1.3	5.8	-2.2
CC(C)CCNC(=O)c1c(N)n(CC2CCCO2)c2nc3ccccc3nc12 (centres undefined)	-0.7	-0.2	54.3*	-16.7	GSTO1 inh conf=57.1*
CCOc1ccc(N2C(=O)/C(=C/c3ccco3)C(=O)NC2=S)cc1	·	3.6	-22.8	-12.9
COc1cc(OC)c(C=O)c(OC(=O)N(C)C)c1	-0.7	27.6*	2.3	2.0
CC1=NN(c2ccccc2)C(=O)C1/C=C1/C(=O)NC(=O)N(c2cc(C)cc(C)c2)C1=O (centres undefined)	20.5	0.2	18.2	15.9*
O=C1NC(=O)N(CCC2=CCCCC2)C(=O)/C1=C/c1ccc(O)cc1	0.4	3.4	35.4*	-2.4
CCC(C)N1C(=O)/C(=C/c2ccc3c(c2)CCN3CCCCl)C(=O)NC1=S (centres undefined)	7.2	0.7	36.7*	-5.5
C=CCNC(=S)N1Cc2ccccc2-n2nncc2C1	1.8	·	·	·
CCN1CCN(Cc2cc3c(cc2[N+](=O)[O-])OCO3)CC1	9.4	-3.1	37.9*	-10.1	GSTO1 inh conf=19.2
CC1CCCN(C(=O)CCl)C1 (centres undefined)	7.0	6.8	66.3*	0.7	GSTO1 inh conf=84.3*;GSTO1 ABPP inh=57.0
CC1=CC(C)C(COC(N)=O)(COC(N)=O)C(C)C1 (centres undefined)	8.6	-2.3	3.1	-4.8
O=C1C=C(N2CC2)c2ccccc2C1=O	52.0*	·	·	·
CN(C)[C@@H]1C(=O)C(C(N)=O)=C(O)[C@@]2(O)C(=O)C3=C(O)c4c(O)ccc(Cl)c4[C@@](C)(O)C3C[C@@H]12 (some centres undefined)	-7.5	·	·	·
c1ccc(Cc2cnc(N3CCNCC3)nc2)cc1	5.6	·	·	·
N/C(=N\[N+](=O)[O-])N1CCN(C(=O)OC2CCCC2)CC1	1.9	-1.5	-0.1	-2.3
CCOc1ccccc1CN1C2CCC1CC(c1ccc(C)cc1)C2 (centres undefined)	-5.4	-1.2	5.8	-3.9
CCC1(c2ccccc2)C(=O)N(C)C(=O)N(C)C1=O	-3.9	0.5	1.3	-0.4
O=c1c2ccccc2nc(CSc2ncnc3nc[nH]c23)n1-c1ccccc1Cl	4.2	21.2*	-5.9	3.0
O=C1NC(=O)N(c2ccc(Br)cc2)C(=O)/C1=C/c1ccsc1	7.0	0.9	5.2	-4.4
Oc1cccc2nc3ccccc3nc12	2.7	-2.8	70.3*	2.8	GSTO1 inh conf=13.9
CCCCn1c(N)c(C(=O)NCCN2CCOCC2)c2nc3ccccc3nc21	0.9	-2.2	-0.9	-4.4
O=c1[nH]c(O)c(C=Nc2cccc(F)c2)c(=O)[nH]1	5.9	5.0	-4.8	-3.7
Cc1ccc(CN2C(=O)NC(=O)C3(Cc4c(nc5ccccn5c4=O)N4CCCCCC43)C2=O)cc1 (centres undefined)	4.9	1.2	35.5*	7.2
CC1=NN(c2ccccc2)C(=O)C1/C=C1\C(=O)NC(=O)N(c2ccc(C)c(C)c2)C1=O (centres undefined)	-3.4	3.2	20.0	8.9
O=CC(Br)P(=O)(N1CCOCC1)N1CCOCC1 (centres undefined)	-3.6	-1.3	1.6	1.4
CCN(CC)C(=O)c1ccc2c(c1)C1C=CCC1C(C(=O)O)N2 (centres undefined)	8.0	·	·	·
